Laboratory results published in ChEMBL document CHEMBL3576819, “Design, synthesis, biological evaluation and molecular docking studies of phenylpropanoid derivatives as potent anti-hepatitis B virus agents” (Eur J Med Chem, 2015).

Key:
[1] = Cytotoxicity against human HepG2.2.15 cells assessed as cell death after 9 days by MTT assay; type: cell-based, HepG2 2.2.15
Procedure, shortened: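 HepG2.2.15 cells (MEM, 10% FBS, 380 µg/ml G418, 37 °C, 5% CO2) seeded at 1×10^5 cells/ml, cultured 24 h, then exposed to various drug concentrations; drug-containing medium renewed every 3 d. OD read at 450 nm after 9 days; percent cell death calculated; CC50 = concentration killing 50% of cells. Means of at least two experiments.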

Hepatitis B virus [2] = test: Antiviral activity against Hepatitis B virus infected in human HepG2.2.15 cells assessed as inhibition of HBsAg secretion by ELISA; type: functional, organism-based; details: HepG2 2.2.15
Procedure, shortened: (§1)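 HepG2.2.15 cells (MEM, 10% FBS, 380 µg/ml G418) seeded at 1×10^5 cells/ml, held 24 h at 37 °C, then treated with various drug concentrations; medium with drug renewed every 3 d for up to 9 d. Culture medium sampled on days 3, 6 and 9, stored at -20 °C, and assayed for secreted antigen. Lamivudine as positive control; IC50 = 50% inhibition of secretion; means of at least two experiments.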

Hepatitis B virus [3] = test: Antiviral activity against Hepatitis B virus infected in human HepG2.2.15 cells assessed as inhibition of HBeAg secretion by ELISA; type: functional, organism-based; details: HepG2 2.2.15; procedure, shortened: as §1
[4] = Selectivity index, ratio of CC50 for human HepG2.2.15 cells to IC50 for Hepatitis B virus infected in human HepG2.2.15 cells assessed as inhibition of HBsAg secretion; type: functional
Procedure, shortened: (§2)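 Selectivity index computed as CC50/IC50, with CC50 from cell death of HepG2.2.15 cells after 9 days of treatment (OD 450 nm) and IC50 from 50% inhibition of HBeAg or HBsAg secretion in the same cells; medium with drug renewed every 3 d.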

[5] = Selectivity index, ratio of CC50 for human HepG2.2.15 cells to IC50 for Hepatitis B virus infected in human HepG2.2.15 cells assessed as inhibition of HBeAg secretion; type: functional; procedure, shortened: as §2

IC50 (Hepatitis B virus [2]) [µM]	IC50 (Hepatitis B virus [3]) [µM]	Structure (SMILES)	CC50 at 216 h [1] [µM]	Ratio CC50/IC50 [4]	Ratio CC50/IC50 [5]
387	469	O/N=C/c1ccccn1	402	1.04	0.86
354	431	O/N=C/c1cccs1 [2-THIOPHENECARBOXALDEHYDE OXIME]	562	1.59	1.3
